Assay results of several laboratories.
Protocols differ between the studies behind these lines.
Effect on: enzyme activity
Action: inhibitor
EGFR: Epidermal growth factor receptor (EGFR, Homo sapiens, UniProt P00533)
EGFR L858R/T790M: Epidermal growth factor receptor (EGFR, Homo sapiens, UniProt P00533, L858R/T790M)

Structure (SMILES) | target | method | notes | IC50 [nM]
Oc1ncnc2cc(Nc3nc(-c4ccccc4)cs3)ccc12 | EGFR | ELISA |  | 10
C=CC(=O)Nc1cc(Nc2nc(N3CCc4sccc4C3)c3cccnc3n2)c(OC)cc1N1CCC(N(C)C)CC1 | EGFR | ELISA |  | > 1000
Fc1ccc(-c2n[nH]cc2C=NNc2ccnc3cc(Cl)ccc23)cc1 | EGFR | mobility shift |  | 73000
OCc1ccc(Nc2ccc3ncnc(Nc4cccc(C(F)(F)F)c4)c3c2)cc1 | EGFR | radiometric |  | 8.67
CCC(=O)Nc1cc(Nc2nc(N3CCc4sccc4C3)c3cccnc3n2)c(OC)cc1N1CCSCC1 | EGFR | ELISA |  | > 1000
COc1cc2ncnc(Nc3ccccc3)c2cc1OC | EGFR | mobility shift |  | 14
Oc1ncnc2cc(Nc3nc(-c4ccc(Br)cc4)cs3)ccc12 | EGFR | ELISA |  | 4.96
C=C(Cl)C(=O)Nc1cc(Nc2nc(Nc3cnn(C)c3)c3sccc3n2)c(OC)cc1N(C)CCN(C)C | EGFR L858R/T790M | ELISA |  | 5.9
COc1cc2ncnc(Nc3ccc(F)c(Cl)c3)c2cc1NC(=O)N/N=C/c1cccn1CCN(C)C | EGFR L858R/T790M |  |  | 21.7
Oc1ccc(-c2csc(Nc3ccc4c(O)ncnc4c3)n2)cc1 | EGFR | ELISA |  | 16.3
OCc1ccc(Nc2ccc3c(Nc4cccc(C(F)(F)F)c4)ncnc3c2)cc1 | EGFR | radiometric |  | 2.53
O=C1c2c(O)cc(O)cc2OC(c2ccc(O)c(O)c2)C1O (centres unmarked) | EGFR | radiometric |  | 29000
C=CC(=O)Nc1cc(Nc2nccc(-c3cn(C4CC4)c4ccccc34)n2)c(OC)cc1N(C)CCN(C)C | Epidermal growth factor receptor (EGFR, Homo sapiens, UniProt P00533, G719D) | TR-FRET |  | 54.1
C=C(Cl)C(=O)Nc1cc(Nc2nc(N3CCOCC3)c3sccc3n2)c(OC)cc1N(C)CCN(C)C | EGFR | ELISA |  | > 1000
Cc1ccc(-c2csc(Nc3ccc4c(O)ncnc4c3)n2)cc1 | EGFR | ELISA |  | 8.59
CN(C)C/C=N/NC(=O)Nc1cc2c(Nc3ccc(F)c(Cl)c3)ncnc2cc1O[C@H]1CCOC1 | EGFR L858R/T790M |  |  | 15.4

Structure (SMILES) | target | method | notes | IC50 [nM]
COc1ccc(-c2nn(-c3ccc(S(C)(=O)=O)cc3)cc2C=N/N=c2\[nH]c(-c3ccc([N+](=O)[O-])cc3)cs2)cc1 | Epidermal growth factor receptor (EGFR, Homo sapiens, UniProt P00533, L858R) |  |  | 31
COc1cc2c(Nc3ccc(OCCCn4ccnc4[N+](=O)[O-])c(Cl)c3)ncnc2cc1OCCCN1CCOCC1 | EGFR | FRET |  | 330
C=C(Cl)C(=O)Nc1cc(Nc2nc(N3CCc4sccc4C3)c3sccc3n2)c(OC)cc1N(C)CCN(C)C | EGFR L858R/T790M | ELISA |  | 13
CN1CCN(C/C=N/NC(=O)Nc2cc3c(Nc4ccc(F)c(Cl)c4)ncnc3cc2O[C@H]2CCOC2)CC1 | EGFR L858R/T790M |  |  | 11.6
COc1cc2c(Nc3ccc(OCCn4ccnc4[N+](=O)[O-])c(Cl)c3)ncnc2cc1OCCCN1CCOCC1 | EGFR | FRET |  | 190
CCN(CC)CCCn1cccc1/C=N/NC(=O)Nc1cc2c(Nc3ccc(F)c(Cl)c3)ncnc2cc1O[C@H]1CCOC1 | EGFR L858R/T790M |  |  | 12.8
C=CC(=O)Nc1cc(Nc2nccc(Nc3cc(Cl)c(F)cc3C(C)(C)O)n2)c(OC)cc1N1CC[C@@H](N(C)C)C1 | EGFR L858R/T790M |  | with preincubation | 13
CC(C)Cc1ccc(-c2nn(-c3ccc(S(C)(=O)=O)cc3)cc2/C=N/N=c2\[nH]c(-c3ccc([N+](=O)[O-])cc3)cs2)cc1 | EGFR L858R/T790M |  |  | 164
COc1cc2ncnc(Nc3ccc(F)c(Cl)c3)c2cc1NC(=O)N/N=C/c1cccn1CCCN(C)C | EGFR |  |  | 1.2
Nc1ccc(-c2csc(Nc3ccc4c(O)ncnc4c3)n2)cc1 | EGFR | ELISA |  | 14.2
O=C(N/N=C/CN1CCOCC1)Nc1cc2c(Nc3ccc(F)c(Cl)c3)ncnc2cc1O[C@H]1CCOC1 | EGFR L858R/T790M |  |  | 14.3
C=C(Cl)C(=O)Nc1cc(Nc2nc(Nc3cnn(C)c3)c3sccc3n2)c(OC)cc1N1CCN(C)CC1 | EGFR | ELISA |  | > 1000
O=C(N/N=C/CN1CCCCC1)Nc1cc2c(Nc3ccc(F)c(Cl)c3)ncnc2cc1O[C@H]1CCOC1 | EGFR |  |  | 0.1
COc1cc2ncnc(NCc3cccs3)c2cc1OC | EGFR | mobility shift |  | 35
CCN(CC)C/C=N/NC(=O)Nc1cc2c(Nc3ccc(F)c(Cl)c3)ncnc2cc1O[C@H]1CCOC1 | EGFR L858R/T790M |  |  | 13.2
COc1ccc(-c2nn(-c3ccc(S(C)(=O)=O)cc3)cc2/C=N/N=c2\[nH]c(-c3ccc(Br)cc3)cs2)cc1 | EGFR L858R/T790M |  |  | 31
